The values below come from article PMC4180220 (Drug metabolism letters, 2012).

Structures are written as SMILES. Entries after “also recorded” stand apart in the source; their conditions may differ. Like-named read-outs stand apart in the source and are kept apart here.

Holding throughout (type): biochemical
One series has as its target T1, human P450 1A2 (Homo sapiens, UniProt P05177).
T1 sequence (P05177 1-516): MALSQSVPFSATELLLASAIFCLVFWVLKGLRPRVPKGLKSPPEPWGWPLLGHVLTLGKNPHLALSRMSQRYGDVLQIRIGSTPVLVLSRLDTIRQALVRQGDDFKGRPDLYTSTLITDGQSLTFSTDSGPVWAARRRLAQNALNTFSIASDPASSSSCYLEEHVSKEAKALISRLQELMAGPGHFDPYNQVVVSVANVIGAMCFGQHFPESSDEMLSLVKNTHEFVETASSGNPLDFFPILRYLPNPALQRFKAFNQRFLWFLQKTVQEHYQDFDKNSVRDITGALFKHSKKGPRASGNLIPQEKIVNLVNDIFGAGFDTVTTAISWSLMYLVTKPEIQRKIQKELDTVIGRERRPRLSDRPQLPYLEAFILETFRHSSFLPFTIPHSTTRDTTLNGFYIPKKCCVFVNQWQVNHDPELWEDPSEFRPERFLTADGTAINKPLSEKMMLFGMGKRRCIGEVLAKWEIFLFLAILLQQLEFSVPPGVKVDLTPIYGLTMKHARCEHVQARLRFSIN
The series is described as follows: Methoxyresorufin O-demethylation.

Series [1] has as its target T2, P450 1A1 (Homo sapiens, UniProt P04798).
T2 sequence (P04798 1-512): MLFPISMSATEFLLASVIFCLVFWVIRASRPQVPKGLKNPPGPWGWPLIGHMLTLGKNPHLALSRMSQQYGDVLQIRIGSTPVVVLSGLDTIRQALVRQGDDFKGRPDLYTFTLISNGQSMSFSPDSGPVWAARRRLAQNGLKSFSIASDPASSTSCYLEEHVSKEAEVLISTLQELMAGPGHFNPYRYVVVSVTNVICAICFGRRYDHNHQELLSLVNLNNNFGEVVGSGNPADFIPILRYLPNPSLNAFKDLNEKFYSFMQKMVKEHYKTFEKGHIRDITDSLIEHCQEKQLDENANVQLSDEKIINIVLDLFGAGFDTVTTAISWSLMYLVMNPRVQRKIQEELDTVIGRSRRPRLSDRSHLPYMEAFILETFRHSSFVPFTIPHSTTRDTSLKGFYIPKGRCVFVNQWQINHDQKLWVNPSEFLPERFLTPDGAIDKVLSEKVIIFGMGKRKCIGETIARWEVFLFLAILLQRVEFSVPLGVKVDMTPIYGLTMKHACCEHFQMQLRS
As to the kind of experiment: Ethoxyresorufin O-deethylation.

Another series concerns the target T3, human P450 2A6 (Homo sapiens, UniProt P11509).
T3 sequence (P11509 1-494): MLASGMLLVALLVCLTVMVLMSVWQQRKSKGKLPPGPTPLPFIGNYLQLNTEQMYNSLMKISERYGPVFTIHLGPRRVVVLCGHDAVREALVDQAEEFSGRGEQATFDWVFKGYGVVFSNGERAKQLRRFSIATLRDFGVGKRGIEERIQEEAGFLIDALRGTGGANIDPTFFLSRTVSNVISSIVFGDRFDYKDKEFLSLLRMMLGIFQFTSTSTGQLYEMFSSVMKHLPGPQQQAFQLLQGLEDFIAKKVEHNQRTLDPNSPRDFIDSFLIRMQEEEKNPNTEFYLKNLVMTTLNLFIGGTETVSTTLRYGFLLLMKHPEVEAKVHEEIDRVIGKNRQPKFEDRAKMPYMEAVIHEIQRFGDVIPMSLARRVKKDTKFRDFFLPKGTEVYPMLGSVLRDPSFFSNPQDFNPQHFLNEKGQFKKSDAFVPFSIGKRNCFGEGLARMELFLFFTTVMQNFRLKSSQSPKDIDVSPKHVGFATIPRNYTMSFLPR
The series is described as follows: Coumarin 7-hydroxylation inhibition assay.

Another series concerns the target T4, rat P4502B1 (Rattus norvegicus, UniProt P00176).
T4 sequence (P00176 1-491): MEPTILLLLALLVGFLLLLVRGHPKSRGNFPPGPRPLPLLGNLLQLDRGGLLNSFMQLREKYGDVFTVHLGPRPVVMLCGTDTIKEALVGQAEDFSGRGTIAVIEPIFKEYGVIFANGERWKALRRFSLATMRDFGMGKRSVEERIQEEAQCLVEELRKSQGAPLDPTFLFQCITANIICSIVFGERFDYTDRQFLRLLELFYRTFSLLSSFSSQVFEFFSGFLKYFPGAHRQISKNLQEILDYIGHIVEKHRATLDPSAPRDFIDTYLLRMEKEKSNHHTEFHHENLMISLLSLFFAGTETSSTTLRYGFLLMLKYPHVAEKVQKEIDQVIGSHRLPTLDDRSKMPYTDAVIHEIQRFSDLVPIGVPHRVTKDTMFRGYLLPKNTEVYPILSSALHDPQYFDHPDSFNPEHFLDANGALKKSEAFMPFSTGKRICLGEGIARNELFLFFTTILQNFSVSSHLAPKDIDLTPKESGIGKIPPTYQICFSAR
As to the kind of experiment: Pentoxyresorufin O-depentylation. In a few lines: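 Rat P450 2B1 supersomes (5 nM final) and resorufin pentyl ether (5 μM final) in 0.1 M potassium phosphate pH 7.6 with MgCl2; test compound in DMSO. Started with NADPH regenerating system (NADP+, glucose-6-phosphate, G6P dehydrogenase), 37°C. Resorufin fluorescence (535/585 nm) progress curves fit second-order; linear coefficient taken as activity.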

Series [2] deals with T2, P450 1A1. The series is described as follows: Mechanism-based inhibition of P450 1A1. The settings on record: NADPH-dependency assay. In a few lines:
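Human P450 1A1 supersomes (5 nM final) pre-incubated 5 min at 37°C with the test compound at varied concentrations in 0.1 M potassium phosphate pH 7.6 with MgCl2, with or without NADPH regenerating system. Reaction started with resorufin ethyl ether (5 μM final) plus buffer or the regenerating system. Resorufin formation followed at 535 nm ex/585 nm em, 37°C; DMSO controls.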

The mark [3] stands for this setting: compounds of this study, log conversion of the IC50.
[4] abbreviates: read-out: IC50 2A6, human P450 2A6 supersomes, coumarin 5 μM, Dixon plot.

One may read the IC50 as the point on the concentration scale where inhibition reaches its midpoint. For `O=c1cc(-c2ccccc2O)oc2ccccc12` [2′-HF, reference compound], on human P450 1A2 (setting [3]), the “Actual (EL) logIC50 (9-logIC50), P450 1A2” value was 5.0273. The “Actual (EL) logIC50 (9-logIC50), P450 1A1” value on P450 1A1 [1] (setting [3]) was determined as 4.7518. Also, the IC50 at human P450 2A6 (setting [4]) was > 50 µM.
As for `C#CCOc1ccccc1-c1cc(=O)c2ccccc2o1` [2′-PF, 2′-flavone propargyl ether], at human P450 1A2 (setting [3]), the “Actual (EL) logIC50 (9-logIC50), P450 1A2” value was found to be 5.8894. The “Inhibition of P450 2B1 (in words)” value on rat P4502B1 is “inhibited”. Moreover, the “Actual (EL) logIC50 (9-logIC50), P450 1A1” value on P450 1A1 [1] (setting [3]) is 6.2518. In addition, the half-maximal inhibitory concentration (IC50) on human P450 2A6 (setting [4]) is > 10 µM.
As to `O=c1cc(-c2cccc(O)c2)oc2ccccc12` [3′-HF, reference compound], the “Actual (EL) logIC50 (9-logIC50), P450 1A2” value at human P450 1A2 (setting [3]) amounted to 5.0353. At P450 1A1 [1] (setting [3]), the “Actual (EL) logIC50 (9-logIC50), P450 1A1” value is given as 5.3010. In addition, the IC50 at human P450 2A6 (setting [4]) is > 50 µM.
For `C#CCOc1cccc(-c2cc(=O)c3ccccc3o2)c1` [3′-PF, 3′-flavone propargyl ether], the “Actual (EL) logIC50 (9-logIC50), P450 1A2” value at human P450 1A2 (setting [3]) is 6.1739. In addition, at P450 1A1 [1] (setting [3]), the “Actual (EL) logIC50 (9-logIC50), P450 1A1” value is on record as 7.6990. On P450 1A1 [2], the “Mechanism-based inhibition of P450 1A1 (in words)” value is recorded as “ability to cause mechanism-based inhibition; also recorded: exhibited mechanism-based inhibition”. The half-inhibitory concentration (IC50) at human P450 2A6 (setting [4]) was > 10 µM.
Regarding `O=c1cc(-c2ccc(O)cc2)oc2ccccc12` [4′-HF, reference compound], the “Actual (EL) logIC50 (9-logIC50), P450 1A2” value at human P450 1A2 (setting [3]) is reported as 5.1858. At P450 1A1 [1] (setting [3]), the “Actual (EL) logIC50 (9-logIC50), P450 1A1” value was 4.7378. Also, the IC50 on human P450 2A6 (setting [4]) is > 50 µM.
The corresponding values for `C#CCOc1ccc(-c2cc(=O)c3ccccc3o2)cc1` [4′-PF, 4′-flavone propargyl ether] are 5.8962, 6.1871 and > 10 µM.
On to `O=c1cc(-c2ccccc2)oc2cccc(O)c12` [Compound 5-HF, 5-hydroxy flavone, reference compound], for which the 50% inhibitory concentration (IC50) on rat P4502B1 and against human P450 2A6 was > 50 µM in each case.
Regarding `C#CCOc1cccc2oc(-c3ccccc3)cc(=O)c12` [Compound 5-PF, 5-flavone propargyl ether], the “Actual (EL) logIC50 (9-logIC50), P450 1A2” value at human P450 1A2 (setting [3]) stood at 6.4202. Also, the “Actual (EL) logIC50 (9-logIC50), P450 1A1” value at P450 1A1 [1] (setting [3]) came out at 5.7959. In addition, on human P450 2A6 (setting [4]), the IC50 was > 10 µM.
The corresponding values for `O=c1cc(-c2ccccc2)oc2ccc(O)cc12` [Compound 6-HF, reference compound] are 5.1599, 4.9080 and > 50 µM.
Turning to `C#CCOc1ccc2oc(-c3ccccc3)cc(=O)c2c1` [Compound 6-PF, 6-flavone propargyl ether], the “Actual (EL) logIC50 (9-logIC50), P450 1A1” value at P450 1A1 [1] (setting [3]) was found to be 6.4318. The half-inhibitory concentration (IC50) at human P450 2A6 (setting [4]) is > 10 µM.
With `C#CCOc1ccc2c(c1)C(=O)CC(c1ccccc1)O2` (centres unmarked) [Compound 6-PFN, 6-flavanone propargyl ether], on human P450 1A2, the half-maximal inhibitory concentration (IC50) is > 10 µM and the “Inhibition of P450 1A2 (in words)” value is “did not show inhibition”. The “Inhibition of P450 2B1 (in words)” value at rat P4502B1 was “inhibited”. Also, at P450 1A1 [1], the “Actual (EL) logIC50 (9-logIC50), P450 1A1” value was 5.2388 and the half-inhibitory concentration (IC50) was 5.77 µM. Besides, at human P450 2A6, the 50% inhibitory concentration (IC50) is > 10 µM.
With `O=c1cc(-c2ccccc2)oc2cc(O)ccc12` [Compound 7-HF, 7-hydroxy flavone, reference compound], the IC50 against human P450 1A2 was 2.55 µM; against rat P4502B1 it was > 50 µM; on P450 1A1 [1] it was 6.79 µM; at human P450 2A6, > 50 µM. The “Mechanism-based inhibition of P450 1A1 (in words)” value at P450 1A1 [2] is “exhibited mechanism-based inhibition”.
For `C#CCOc1ccc2c(=O)cc(-c3ccccc3)oc2c1` [Compound 7-PF, 7-flavone propargyl ether], on human P450 2A6 (setting [4]), the IC50 is > 10 µM.
`C#CCOc1ccc2c(c1)OC(c1ccccc1)CC2=O` (centres unmarked) [Compound 7-PFN, 7-flavanone propargyl ether]: the “Actual (EL) logIC50 (9-logIC50), P450 1A2” value on human P450 1A2 is recorded as 6.0132. In addition, the IC50 at human P450 1A2 was 0.97 µM; on P450 1A1 [1], 5.98 µM; at human P450 2A6, > 10 µM. Moreover, the “Actual (EL) logIC50 (9-logIC50), P450 1A1” value on P450 1A1 [1] is recorded as 5.2233.
